{
  "source": "ChEMBL document CHEMBL1150402",
  "about": "“Carbon-11 labeled indolylpropylamine analog as a new potential PET agent for imaging of the serotonin transporter” (Bioorg Med Chem, 2008)",
  "key": {"[1]": {"target": "Sodium-dependent noradrenaline transporter (Homo sapiens, UniProt P23975)", "sequence (P23975 whole entry)": "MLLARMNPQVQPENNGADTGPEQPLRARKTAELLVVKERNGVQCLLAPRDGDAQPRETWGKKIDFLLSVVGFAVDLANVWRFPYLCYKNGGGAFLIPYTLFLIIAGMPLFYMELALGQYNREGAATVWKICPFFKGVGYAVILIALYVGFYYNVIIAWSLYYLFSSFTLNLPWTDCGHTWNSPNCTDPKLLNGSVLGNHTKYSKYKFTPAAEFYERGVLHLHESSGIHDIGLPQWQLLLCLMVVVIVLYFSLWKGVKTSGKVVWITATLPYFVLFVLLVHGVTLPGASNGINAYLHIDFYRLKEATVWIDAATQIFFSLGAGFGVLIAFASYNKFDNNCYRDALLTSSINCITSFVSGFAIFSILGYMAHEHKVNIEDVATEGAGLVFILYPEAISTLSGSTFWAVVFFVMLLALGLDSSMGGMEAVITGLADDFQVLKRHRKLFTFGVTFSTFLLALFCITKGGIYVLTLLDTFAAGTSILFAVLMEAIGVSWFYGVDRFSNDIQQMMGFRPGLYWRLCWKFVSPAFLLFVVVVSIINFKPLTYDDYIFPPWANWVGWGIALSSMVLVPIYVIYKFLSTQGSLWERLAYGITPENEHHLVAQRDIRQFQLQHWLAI", "assay": "Displacement of [3H]nisoxetine from human NET expressed in HEK293 cells", "format": "cell-based", "outline": "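Stably transfected HEK293 membrane preparation (50-80 ug protein/tube) in 50 mM Tris-HCl pH 7.4, 120 mM NaCl, 5 mM KCl. 0.5 nM radioligand with 6-12 test concentrations, 21 °C for 60 min. Nonspecific: 100 uM protriptyline. GF/B filtration, scintillation counting. Triplicates per experiment; IC50 by nonlinear fitting, converted to Ki.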"}, "[2]": {"target": "Sodium-dependent dopamine transporter (Homo sapiens, UniProt Q01959)", "sequence (Q01959 whole entry)": "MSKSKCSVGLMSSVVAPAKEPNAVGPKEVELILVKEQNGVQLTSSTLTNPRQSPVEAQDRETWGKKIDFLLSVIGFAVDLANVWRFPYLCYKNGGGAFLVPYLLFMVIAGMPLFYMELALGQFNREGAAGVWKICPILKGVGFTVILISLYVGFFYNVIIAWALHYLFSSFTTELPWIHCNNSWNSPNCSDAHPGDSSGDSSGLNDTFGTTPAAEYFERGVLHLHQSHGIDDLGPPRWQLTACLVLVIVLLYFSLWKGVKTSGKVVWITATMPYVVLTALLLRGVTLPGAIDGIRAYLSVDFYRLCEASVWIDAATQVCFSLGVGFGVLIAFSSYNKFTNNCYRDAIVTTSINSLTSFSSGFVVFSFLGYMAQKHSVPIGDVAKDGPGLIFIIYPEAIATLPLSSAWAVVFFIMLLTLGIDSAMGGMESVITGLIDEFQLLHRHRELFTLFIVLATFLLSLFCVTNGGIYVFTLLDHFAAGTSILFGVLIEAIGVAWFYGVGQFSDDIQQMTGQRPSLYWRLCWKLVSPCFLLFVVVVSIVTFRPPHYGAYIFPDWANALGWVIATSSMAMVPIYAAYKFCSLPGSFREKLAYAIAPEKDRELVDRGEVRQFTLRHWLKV", "assay": "Displacement of [3H]WIN-35428 from human DAT expressed in HEK293 cells", "format": "cell-based", "outline": "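Stably transfected HEK293 membrane preparation (50-80 ug protein/tube) in 50 mM Tris-HCl pH 7.4, 100 mM NaCl. 0.5 nM radioligand with 6-12 test concentrations, on ice for 120 min. Nonspecific: 10 uM GBR12909. GF/B filtration, ice-cold Tris washes, scintillation counting. Triplicates per experiment; IC50 by iterative nonlinear fitting, converted to Ki.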"}, "[3]": {"target": "T1, Sodium-dependent serotonin transporter (Homo sapiens, UniProt P31645)", "T1 sequence (P31645 whole entry)": "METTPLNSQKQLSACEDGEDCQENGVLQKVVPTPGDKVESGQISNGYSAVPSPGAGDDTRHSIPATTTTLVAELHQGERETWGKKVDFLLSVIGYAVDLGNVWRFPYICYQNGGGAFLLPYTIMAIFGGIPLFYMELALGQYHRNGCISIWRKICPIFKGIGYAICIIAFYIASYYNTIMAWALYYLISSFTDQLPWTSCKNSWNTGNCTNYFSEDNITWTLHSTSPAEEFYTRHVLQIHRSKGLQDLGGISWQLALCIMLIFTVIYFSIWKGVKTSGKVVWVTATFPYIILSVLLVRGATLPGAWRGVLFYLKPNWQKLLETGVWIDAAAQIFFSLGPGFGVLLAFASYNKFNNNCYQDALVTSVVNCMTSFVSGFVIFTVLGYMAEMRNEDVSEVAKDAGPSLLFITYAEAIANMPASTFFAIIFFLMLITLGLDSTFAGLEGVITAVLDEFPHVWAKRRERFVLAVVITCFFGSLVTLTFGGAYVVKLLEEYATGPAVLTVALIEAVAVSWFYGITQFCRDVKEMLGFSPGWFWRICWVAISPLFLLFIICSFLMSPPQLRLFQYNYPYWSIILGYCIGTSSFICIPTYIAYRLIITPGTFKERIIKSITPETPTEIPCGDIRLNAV", "assay": "biochemical", "format": "cell-based, HEK293"}, "[4]": {"target": "T2, 5-hydroxytryptamine receptor 1A (Rattus norvegicus, UniProt P19327)", "T2 sequence (P19327 whole entry)": "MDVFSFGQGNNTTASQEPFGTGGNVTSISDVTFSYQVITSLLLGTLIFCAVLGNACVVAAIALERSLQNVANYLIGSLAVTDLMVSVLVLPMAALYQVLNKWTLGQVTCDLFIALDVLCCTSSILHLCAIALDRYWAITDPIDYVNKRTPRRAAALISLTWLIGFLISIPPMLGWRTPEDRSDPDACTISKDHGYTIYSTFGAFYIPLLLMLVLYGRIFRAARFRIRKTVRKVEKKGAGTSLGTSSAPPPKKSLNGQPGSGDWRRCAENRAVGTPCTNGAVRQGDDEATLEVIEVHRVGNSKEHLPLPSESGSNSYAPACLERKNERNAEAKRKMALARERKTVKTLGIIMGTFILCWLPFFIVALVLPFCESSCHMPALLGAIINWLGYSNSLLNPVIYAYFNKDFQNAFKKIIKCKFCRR", "assay": "Displacement of [3H]8-OH-DPAT from 5HT1A receptor in rat cortical membrane", "format": "cell membranes", "outline": "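Cortex from female SPRD rats (~200 g), homogenized and washed in 50 mM Tris-HCl pH 7.4. Membranes in 50 mM Tris-HCl pH 7.4, 4 mM CaCl2, 0.1% ascorbic acid with 0.3 nM radioligand and 6-12 test concentrations, 21 °C for 60 min. Nonspecific: 10 uM serotonin. GF/B filtration, scintillation counting.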"}, "[5]": {"target": "T1, Sodium-dependent serotonin transporter", "assay": "biochemical", "format": "cell-based, HEK293", "remark": "listed apart in the source"}},
  "note": "pKi: −log10 of the molar value.",
  "data": [
    {"compound": "[11CH3]Oc1ccc2c(c1)CCN(CCCc1c[nH]c3ccc(F)cc13)C2", "values": [
      {"measurement": "pKi", "setting": "[1]", "result": 5.77},
      {"measurement": "pKi", "setting": "[2]", "result": 5.60},
      {"measurement": "pKi", "setting": "[3]", "result": 7.60},
      {"measurement": "pKi", "setting": "[4]", "result": 7.27},
      {"measurement": "pKi", "setting": "[5]", "result": 8.39}
    ]},
    {"compound": "[11CH3]Oc1cccc2c1CCN(CCCc1c[nH]c3ccc(Br)cc13)C2", "values": [
      {"measurement": "pKi", "setting": "[1]", "result": 5.18},
      {"measurement": "pKi", "setting": "[2]", "result": 5.46},
      {"measurement": "pKi", "setting": "[3]", "result": 5.53},
      {"measurement": "pKi", "setting": "[4]", "result": 5.70},
      {"measurement": "pKi", "setting": "[5]", "result": 5.72}
    ]},
    {"compound": "[11CH3]Oc1ccc2c(c1)CCN(CCCc1c[nH]c3ccc(Br)cc13)C2", "values": [
      {"measurement": "pKi", "setting": "[1]", "result": 5.56},
      {"measurement": "pKi", "setting": "[2]", "result": 5.99},
      {"measurement": "pKi", "setting": "[3]", "result": 7.88},
      {"measurement": "pKi", "setting": "[4]", "result": 7.30},
      {"measurement": "pKi", "setting": "[5]", "result": 7.94}
    ]},
    {"compound": "[11CH3]Oc1cccc2c1CCN(CCCc1c[nH]c3ccc(I)cc13)C2", "values": [
      {"measurement": "pKi", "setting": "[1]", "result": 5.74},
      {"measurement": "pKi", "setting": "[2]", "result": 5.94},
      {"measurement": "pKi", "setting": "[3]", "result": 5.58},
      {"measurement": "pKi", "setting": "[4]", "result": 5.95},
      {"measurement": "pKi", "setting": "[5]", "result": 6.67}
    ]},
    {"compound": "[11CH3]Oc1cccc2c1CCN(CCCc1c[nH]c3ccc(F)cc13)C2", "values": [
      {"measurement": "pKi", "setting": "[1]", "result": 5.54},
      {"measurement": "pKi", "setting": "[2]", "result": 5.83},
      {"measurement": "pKi", "setting": "[3]", "result": 7.35},
      {"measurement": "pKi", "setting": "[4]", "result": 6.79},
      {"measurement": "pKi", "setting": "[5]", "result": 8.19}
    ]},
    {"compound": "[11CH3]Oc1ccc2c(c1)CCN(CCCc1c[nH]c3ccc(I)cc13)C2", "values": [
      {"measurement": "pKi", "setting": "[1]", "result": 6.15},
      {"measurement": "pKi", "setting": "[2]", "result": 5.44},
      {"measurement": "pKi", "setting": "[3]", "result": 5.95},
      {"measurement": "pKi", "setting": "[4]", "result": 6.16},
      {"measurement": "pKi", "setting": "[5]", "result": 6.43}
    ]},
    {"compound": "CNC(C)Cc1ccc2c(c1)OCO2", "note": "(configuration not stated) [MIDOMAFETAMINE]", "values": [
      {"measurement": "pKi", "setting": "[3]", "result": 8.69},
      {"measurement": "pKi", "setting": "[5]", "result": 9.14}
    ]}
  ]
}
